# Compounds with a hit are over-represented: about 4.1% of the library has one in this group of screens.
# NS3 helicase inh = inhibitors of Hepatitis C virus NS3 helicase. 290,000 compounds, 0.56% hits. NS3 helicase DNA unwinding, Cy5 molecular beacon fluorescence. inhibition, % at 10.9 µM;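 active = inhibition above the mean of all tested compounds plus 3 SD, set per campaign, cut at about 35% in these data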
#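 System: Hepatitis C virus NS3 helicase domain fragment enzyme | Reagent: Annealed dual-labelled DNA beacon duplex, ATP-started | Compound dosing: 10.9 µM single point, 0.8% DMSO | Incubation: 1 h reaction at 25 °C, ATP-initiated | Technique: Cy5 fluorescence | Evaluation: Percent inhibition from t60/t0 fluorescence ratio | Benchmarks: Low DMSO, high thioflavine S at 110 µM | Replication: Singlicate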
# MEKK3 PB1 HTS = raises or lowers MEK5 binding to the human MEKK3 PB1 domain | Q99759 | bead-based flow cytometry, Alexa488-MEK5 binding to MEKK3; actives lie on both sides; 0 = blocked by unlabeled MEK5, 100 = vehicle | binding response (% of control), % at 10 µM | 290,000 compounds, 1.4% hits;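 active = binding response more than 3 SD above or below the average of its plate-row segment, actives on both sides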;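 note: Alexa488 bead fluorescence after subtracting the streptavidin-only scavenger bead signal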
# Target sequence (Q99759 whole entry, looked up, the tested form may be a part): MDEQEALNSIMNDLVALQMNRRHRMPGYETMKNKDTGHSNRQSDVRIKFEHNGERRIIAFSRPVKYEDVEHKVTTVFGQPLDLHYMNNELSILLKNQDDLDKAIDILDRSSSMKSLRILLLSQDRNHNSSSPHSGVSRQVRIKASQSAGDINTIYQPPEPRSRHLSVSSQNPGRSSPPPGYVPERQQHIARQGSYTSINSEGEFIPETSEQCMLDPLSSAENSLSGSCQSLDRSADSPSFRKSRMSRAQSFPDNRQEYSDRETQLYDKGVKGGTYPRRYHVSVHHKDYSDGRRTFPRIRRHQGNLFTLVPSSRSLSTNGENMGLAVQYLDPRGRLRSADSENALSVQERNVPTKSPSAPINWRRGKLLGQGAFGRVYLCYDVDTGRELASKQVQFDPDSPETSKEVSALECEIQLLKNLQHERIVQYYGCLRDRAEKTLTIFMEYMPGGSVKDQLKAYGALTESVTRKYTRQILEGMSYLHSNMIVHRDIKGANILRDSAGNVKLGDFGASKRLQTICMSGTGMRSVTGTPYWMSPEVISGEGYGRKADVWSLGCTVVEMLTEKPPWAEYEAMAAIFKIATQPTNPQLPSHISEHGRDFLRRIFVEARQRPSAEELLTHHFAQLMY
# T cruzi repl = T. cruzi replication inhibition; T. cruzi beta-gal in NIH3T3, luminescence, 90 h; 300,000 compounds, 1.4% hits; inhibition, % (test concentration not listed);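 active = mean inhibition across valid replicates above about 55%, limit read from the data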;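 note: signal also drops with host cell toxicity which is not excluded here; higher percent means less beta-gal luminescence so fewer parasites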
#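 Material: NIH/3T3 host cells with β-galactosidase reporter T. cruzi; Input: 5,000 host fibroblasts per well; Medium: DMEM, 2% fetal bovine serum; Compound: 50 nL DMSO compound solution per well; Schedule: 3 h host attachment, then at least 90 h co-culture; Detection: luminescent β-galactosidase signal after 60 min lysis.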
# MEKK2mut PB1 HTS = signal of MEK5 binding to mutant human MEKK2 PB1 domain; bead flow cytometry, Alexa488-MEK5 binding to MEKK2 mutant; percent response, % at 10 µM; 290,000 compounds, 0.35% hits; in the data active = percent response above about 24%, passing the limit was not always enough
# DNA FID counter-1 = counter-screen for HCV NS3 helicase inhibitors: DNA intercalator displacement; DNA fluorescent intercalator displacement, fluorescence; inhibition, % at 7.9 µM; 290,000 compounds, 0.17% hits; AID 1845;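 note: higher means more ethidium bromide displaced from hairpin DNA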
# MEKK2 WT-MEK5 = raises or lowers MEK5 binding to wildtype human MEKK2 PB1 domain. bead flow cytometry, Alexa488-MEK5 binding to MEKK2 WT; actives lie on both sides. Q9Y2U5. AID 1531. binding response (% of control), % at 10 µM. 290,000 compounds, 1.1% hits; in the data active = binding response below about 67% or above about 130%
# NS3 helicase cf = confirmation of Hepatitis C virus NS3 helicase inhibitors | shares compounds with NS3 helicase inh | NS3 helicase DNA unwinding, Cy5 molecular beacon fluorescence | inhibition, % at 10.9 µM | 1,600 compounds, 31% hits;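 active = inhibition above the mean of all tested compounds plus 3 SD, cutoff set per campaign, cut at about 36% in these data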
# DNA FID counter-2 = displaces DNA intercalator in HCV helicase counter-screen; inhibition, % at 7.9 µM; DNA fluorescent intercalator displacement, fluorescence; AID 1945; 1,600 compounds, 4% hits; shares compounds with NS3 helicase inh;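 note: higher means more displacement of ethidium bromide from the DNA hairpin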
# FID counter DR = displaces fluorescent intercalator from DNA, HCV helicase counter-screen; shares compounds with NS3 helicase inh; fluorescent intercalator displacement from DNA, fluorescence; IC50, µM; 120 tested, under 10 active; AID 2172; call rule not given here
# A number is an active result; 0 = inactive; ? = inconclusive; - = not tested or not shown. Cut-off read from the data, not from the text of the source, unless noted: active = inhibition above about 37%; inactive = the rest.
SMILES,NS3 helicase inh,MEKK3 PB1 HTS,T cruzi repl,MEKK2mut PB1 HTS,DNA FID counter-1,MEKK2 WT-MEK5,NS3 helicase cf,DNA FID counter-2,others
COc1ccc(C(NC(=O)/C=C\c2ccco2)c2ccc(OC)c(OC)c2)cc1 (stereo not drawn),36.9,0,0,0,0,0,0,0,
COc1ccc(C(=O)NC(=S)N2CCOCC2)cc1[N+](=O)[O-],0,0,0,0,0,0,-,-,
O=C(NCc1ccncc1)C(F)(F)C(F)(F)C(=O)NCc1ccncc1,0,0,0,0,0,0,-,-,
Cc1ccc(-c2csc(N/N=C/c3ccco3)n2)cc1,46,0,0,0,0,0,0,0,
CCCCCCCCCc1nc2sc3c(c2c(=O)n1NC(=O)c1ccccc1[N+](=O)[O-])CC(C)(C)OC3,37.4,0,0,0,0,0,50.1,0,FID counter DR=0
Cc1cc(-c2csc(NC(=O)c3ccc(C#N)cc3)n2)c(C)n1Cc1ccco1,58.5,0,0,0,0,0,0,0,
C=CCN1C(=O)C(CC(=O)O)SC1=Nc1ccc(C)cc1 (stereo not drawn),0,0,0,0,0,0,-,-,
CCn1c2ccccc2c2cc([N+](=O)[O-])ccc21,0,0,0,0,0,0,-,-,
COC(=O)C1=C(NC(=O)c2cccs2)CCS1,0,0,-,0,0,0,-,-,
O=C(N/N=C/c1ccc([N+](=O)[O-])o1)c1ccc2c(c1)OCO2,40,0,69,0,0,0,0,0,
COc1ccccc1OCC(=O)N/N=C/C=C/c1ccc([N+](=O)[O-])o1,46,0,58,0,0,0,0,0,
COc1ccccc1N(C)S(=O)(=O)c1ccc(C(=O)NC(C)c2ccccc2)cc1 (stereo not drawn),0,0,0,0,0,0,-,-,
CCCCCCCC(=O)N/N=C/c1ccc([N+](=O)[O-])o1,39,0,0,0,0,0,0,0,
COc1cccc(C2c3[nH]c4ccccc4c3C[C@H]3C(=O)N(CCCOC(C)C)CC(=O)N23)c1 (stereo partly drawn),85,0,0,0,0,0,0,0,
O=C(Nc1ccccc1C(=O)O)c1ccc(Br)c(S(=O)(=O)NCc2ccccc2)c1,0,0,0,0,0,0,-,-,
O=C1CCCN1CCCNS(=O)(=O)c1ccc(F)cc1F,0,0,0,0,0,0,-,-,
Cc1cc(-c2csc(NC(=O)c3ccc(=O)[nH]c3)n2)c(C)n1Cc1ccccc1,73.9,0,0,0,0,0,0,0,
COc1ccc(C(NC(C)=O)c2ccc3cccnc3c2O)c(OC)c1 (stereo not drawn),-,0,0,0,-,0,-,-,
Cc1ccc(C(=O)c2c(C)oc3c2C(=O)C(=O)c2ccccc2-3)cc1,36,0,?,0,0,0,0,0,
Cc1ccc(-c2cc(C(=O)O)c3cc(Br)ccc3n2)o1,38,0,0,0,0,0,79,0,
COc1cccc(CNC(=O)C(NS(=O)(=O)c2ccc3c(c2)CCN3C(C)=O)C(C)C)c1 (stereo not drawn),0,0,0,0,0,0,-,-,
O=S(=O)(c1ccc(Cl)cc1)N1CCCc2ccccc21,0,0,0,0,0,0,-,-,
COc1ccc2noc3c2c1C(=O)c1ccccc1-3,-,-,0,-,-,-,-,-,
O=C(O)c1cccc(NC(=S)N/N=C/c2ccccc2OCc2ccc(Br)cc2)c1,41.7,0,0,0,0,0,63.4,0,
Oc1ccccc1/C=N/Nc1nccnc1Cl,0,0,0,0,0,0,-,-,
Cc1ccc(S(=O)(=O)Nc2cc(C(=O)O)ccc2N2CCCCC2)cc1,75,0,-,0,0,0,0,0,

# Screens as filed in PubChem BioAssay.
